Data reported in PMC10732652 (Virulence, 2023).
“Also recorded” adds a separate entry of the source.

Tests used:
ScpC protease [1] = conditions: S. pyogenes; cited from earlier work
ApdS = conditions: cited from earlier work
PepO [2] = assay: Cleavage of cathelicidins by recombinant PepO; assay type: in vitro ADME, Streptococcus suis; conditions: 20 μM peptide, 500 nM PepO, PBS, 37°C, 3 hours; SDS-PAGE
Method in brief: (§1)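 Enzyme: His-tagged PepO (aa 29–663) or its Glu513→Ala variant, expressed from pET22b in E. coli BL21(DE3) with 0.5 mM IPTG at 16°C for 12 h. Purified by Ni-Sepharose and exchanged into PBS. Substrates were synthetic LL-37 or mCRAMP (>95% purity). Uncleaved peptide served as control. Products were analysed by SDS-PAGE or MALDI-TOF/TOF MS.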

S. suis ΔpepO = assay: Live/Dead staining; assay type: cell-based, Streptococcus suis; conditions: 1 × 10^5 CFU/ml, 2 μM, 1 hour, CLSM
Method in brief: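 S. suis serotype 2 strain 05ZYH33 ΔpepO mutant, grown in TSB at 37°C/5% CO2; fresh culture washed twice, diluted to 1 × 10^5 CFU/ml. Exposed 1 h to 2 μM cathelicidin peptides, their PepO digests (20 μM peptide + 500 nM His-tagged PepO, PBS, 37°C, 3 h) or truncated fragments. BacLight stained, washed after 15 min, confocal imaging: SYTO9 480/500 nm, PI 490/635 nm.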

PepOE513A = assay: Cleavage of cathelicidins by catalytic site-mutated PepOE513A; assay type: in vitro ADME, Streptococcus suis; conditions: 20 μM peptide, 500 nM PepOE513A, PBS, 37°C, 3 hours; SDS-PAGE
Method in brief: as §1

[3] = system: Mouse peritoneal macrophages; assay: Lysosome formation analysis; assay type: cell-based; conditions: 2 μM, 37°C, 4 hours, 5 × 10^4 cells, CLSM
Method in brief: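 Macrophages from peritoneal fluid of C57BL/6 mice 3 days after i.p. thioglycollate; spun 600 × g 10 min, kept in RPMI-1640, non-adherent cells removed at 6 h. 5 × 10^4 cells exposed 4 h at 37°C to peptides, PepO digests or fragments. Fixed in 4% formaldehyde, permeabilised with 0.1% Triton X-100, blocked in 3% BSA. Rabbit anti-LAMP1 (37°C, 1 h), Alexa Fluor 594 secondary, DAPI; confocal imaging.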

[4] = system: S. suis WT, ΔpepO, and CΔpepO strains; assay: Bactericidal assay, sensitivity of S. suis strains toward cathelicidins; assay type: cell-based, Streptococcus suis; conditions: 8 × 10^4 CFU/ml in PBS, peptide 0–4 μM, 37°C, 1 hour, CFU counting on TSA
Method in brief: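 S. suis serotype 2 strain 05ZYH33 (wild type), its ΔpepO mutant and the complemented strain were grown in TSB at 37°C with 5% CO2 to OD600 0.5. Cells were washed twice and resuspended in PBS. After 1 h at 37°C with LL-37 or mCRAMP, samples were serially diluted and plated on TSA to count surviving CFU.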

Mouse neutrophils = assay: Neutrophil chemotaxis assay; assay type: cell-based; conditions: 1 μM in bottom chamber, 5 × 10^5 cells, 40 minutes, 37°C
Method in brief: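 Bone-marrow neutrophils from C57BL/6 mice, purified on Histopaque-1119/1077 gradients, CellTracker Green-labelled, 1 × 10^7 cells/ml in RPMI-1640. 5 × 10^5 cells placed in Transwell inserts; 1 μM peptides, PepO digests or fragments in lower chamber; 5 μM fMLP as positive control. 40 min at 37°C, migrated cells counted by fluorescence microscopy. CI = cells migrating toward stimulus ÷ toward medium.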

aminopeptidase ApdS = conditions: S. suis; cited from earlier work
PepO [5] = assay: 500 nM of PepO in PBS; conditions: S. suis, 37°C, up to 3 hours
ScpC protease [6] = conditions: cited from earlier work

| Substance | Cleavage by PepO (PepO [2]) | Membrane damage, viable and dead bacteria (SYTO9/PI) (S. suis ΔpepO) | Lysosome formation (LAMP1) [3] | Chemotaxis of neutrophils (chemotaxis index, CI) (Mouse neutrophils) | also measured |
| --- | --- | --- | --- | --- | --- |
| GLLRKGGEKIGEKLKKIGQKIKNFFQKLVPQPEQ |  |  |  |  | not cleaved (ScpC protease [1]): cannot cleave mCRAMP |
| LL-37 | the band intensity of LL-37 disappeared | the number of dead bacteria was clearly larger than that in the PBS-treated group | facilitated lysosome formation in mouse macrophages | effectively chemoattracted mouse neutrophils | Time to cleavage by ApdS (ApdS): in just a few seconds; Cleavage by PepOE513A (PepOE513A): could not cleave LL-37; Resistance of complementary strain CΔpepO [4]: partially restored |
| LLGDFFRKSKEKIGKEFKRIVQRIKDFLRNLVPRTES |  |  |  |  | fragment found (aminopeptidase ApdS): 3 AA at the N-terminal; fragment found (PepO [5]): FR-7 (F6-K12); FRKSKEK, major; also recorded: IG-7 (I13-R19); IGKEFKR, major |
| mCRAMP | also cleaved by PepO | the number of dead bacteria was clearly larger than that in the PBS-treated group | facilitated lysosome formation in mouse macrophages | chemoattracted mouse neutrophils just as well as LL-37 | Cleavage by ScpC protease (ScpC protease [6]): cannot cleave mCRAMP |
